Data from ChEMBL document CHEMBL3826935, “Synthesis and Pharmacology of (Pyridin-2-yl)methanol Derivatives as Novel and Selective Transient Receptor Potential Vanilloid 3 Antagonists” (J Med Chem, 2016).

Test system: not listed separately
Experiment: AUC(0 to 8 hrs) in rat at 1 mg/kg, po
Type: ADME, organism-based
Set-up: time < 6 hr, dose 1 mg/kg, route oral
Settings: in vivo; call rule not given here
How it was run: (§1)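 Rat pharmacokinetics: iv dose 1 mg/kg; po dose 1 or 2 mg/kg depending on compound. AUC taken over 0–8 h. Unbound parameters calculated using plasma free fraction.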
In the case of `C[C@]1(c2ccc(OC(F)(F)F)cc2)C[C@](O)(c2ccccn2)CO1` (single isomer, unassigned), the AUC(0-t) at 6 h is reported as 930 ng·h/mL.

Test system: not listed separately
Experiment: Oral bioavailability in rat at 1 mg/kg
Type: ADME, organism-based
Settings: in vivo
How it was run: as §1
Work on `C[C@]1(c2ccc(OC(F)(F)F)cc2)C[C@](O)(c2ccccn2)CO1` (single isomer, unassigned) yielded a bioavailability of 56%.

Test system: Plasma
Experiment: Plasma concentration in rat
Type: ADME, cell-free
Settings: not given
In the case of `O[C@H](c1ccccn1)C1(c2ccc(OC(F)(F)F)cc2)CC(F)(F)C1`, the Cp is reported as 4700 ng/mL.

Test system: Rattus norvegicus
Experiment: Unbound AUC(0 to 8 hrs) in rat at 1 mg/kg, po
Type: ADME, organism-based
Settings: in vivo
How it was run: as §1
With `C[C@]1(c2ccc(OC(F)(F)F)cc2)C[C@](O)(c2ccccn2)CO1` (single isomer, unassigned) the fAUC was 30 ng·h/mL.

Target: T1, Transient receptor potential cation channel subfamily V member 3 (Homo sapiens, UniProt Q8NET8)
T1 sequence (Q8NET8 whole entry): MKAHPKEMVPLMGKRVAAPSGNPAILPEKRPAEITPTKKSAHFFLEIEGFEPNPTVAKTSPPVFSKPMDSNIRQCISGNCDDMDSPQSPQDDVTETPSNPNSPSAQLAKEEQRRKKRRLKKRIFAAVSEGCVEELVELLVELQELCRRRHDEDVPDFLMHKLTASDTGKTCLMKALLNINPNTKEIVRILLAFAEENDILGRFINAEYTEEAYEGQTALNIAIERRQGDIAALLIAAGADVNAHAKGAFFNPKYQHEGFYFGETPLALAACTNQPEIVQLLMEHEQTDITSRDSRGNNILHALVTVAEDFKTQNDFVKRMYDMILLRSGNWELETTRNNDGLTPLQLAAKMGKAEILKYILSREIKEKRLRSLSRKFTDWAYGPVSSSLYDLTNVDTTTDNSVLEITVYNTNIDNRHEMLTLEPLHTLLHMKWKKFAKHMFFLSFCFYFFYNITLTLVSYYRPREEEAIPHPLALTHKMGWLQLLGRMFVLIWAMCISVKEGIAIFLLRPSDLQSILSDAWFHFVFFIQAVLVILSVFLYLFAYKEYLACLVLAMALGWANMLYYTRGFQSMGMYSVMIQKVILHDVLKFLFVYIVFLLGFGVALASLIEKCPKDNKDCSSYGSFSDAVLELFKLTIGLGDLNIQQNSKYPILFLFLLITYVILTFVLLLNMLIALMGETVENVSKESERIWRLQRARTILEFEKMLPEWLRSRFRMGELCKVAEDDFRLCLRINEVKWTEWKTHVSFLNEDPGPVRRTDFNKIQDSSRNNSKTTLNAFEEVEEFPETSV
Experiment: (§2) Antagonist activity at human TRPV3 expressed in recombinant HEK293 cells assessed as inhibition of 2-APB induced calcium flux by FLIPR analysis
Type: cell-based
Settings: not given
How it was run: (§3)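 HEK293 cells stably expressing human TRPV3 (I25V variant), plated the day before in DMEM + 10% FBS at 37 °C, 5% CO2. Calcium 4 dye loaded in Ca/Mg-free HEPES D-PBS pH 7.4 for 1–2 h at room temperature. Compound dilutions added with 3 min baseline, then 2-APB at 60 µM final; Ca2+ flux read 3 min on FLIPR. Kb from at least duplicates, averaged across independent runs.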
`O[C@H](c1ccccn1)C1(c2ccc(Cl)c(Cl)c2)CCC1` gave an IC50 of 160 nM.

Target: T2, Transient receptor potential cation channel subfamily V member 3 (Homo sapiens) (UniProt Q8NET8)
T2 sequence (whole entry): T1 sequence (Q8NET8 whole entry)
Experiment: as §2
Type: cell-based
Settings: not given
How it was run: as §3
For `O[C@H](c1ccccn1)C1(c2ccc(OC(F)(F)F)cc2)CC(F)(F)C1`, the Kb was 40 nM. For `C[C@]1(O)C[C@@](c2ccc(OC(F)(F)F)cc2)([C@H](O)c2ccccn2)C1`, the Kb was 330 nM. `C[C@]1(c2ccc(OC(F)(F)F)cc2)C[C@](O)(c2ccccn2)CO1` (single isomer, unassigned) gave a Kb of 420 nM. With `O[C@H](c1ccccn1)[C@]1(c2ccc(C(F)(F)F)cc2)C[C@H](O)C1` the Kb was 2240 nM. Molecule `O[C@H](c1ccccn1)C1(c2ccc(Cl)c(Cl)c2)CCC1` has a Kb of 80 nM. For `C[C@]1(O)C[C@@](c2cc(C(F)(F)F)ccn2)([C@H](O)c2ccccn2)C1`, the Kb was 730 nM.

Test system: not listed separately
Experiment: Half life in rat at 1 mg/kg, iv
Type: ADME, organism-based
Settings: in vivo
How it was run: as §1
`C[C@]1(c2ccc(OC(F)(F)F)cc2)C[C@](O)(c2ccccn2)CO1` (single isomer, unassigned) gave a half-life of 3.8 h.

Test system: Liver microsome
Experiment: Drug metabolism in rat liver microsomes assessed as cyclobutane ring oxidation after 1 hr by HPLC analysis
Type: ADME
Settings: not given
How it was run: (§4)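 Compound incubated in rat liver microsomes for 1 h at 37 °C. Metabolite distribution analysed by HPLC; metabolite structures assigned by 1H NMR.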
With `O[C@H](c1ccccn1)C1(c2ccc(Cl)c(Cl)c2)CCC1` the Drug metabolism was “metabolite_detected”.

Target: T2, Transient receptor potential cation channel subfamily V member 3 (Homo sapiens)
Experiment: Antagonist activity at human TRPV3 expressed in recombinant HEK293 cells assessed as free plasma level adjusted concentration for inhibition of 2-APB induced calcium flux by FLIPR analysis
Type: cell-based
Settings: not given
How it was run: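 FLIPR Kb from the 2-APB (60 µM final) Ca2+ flux assay in human TRPV3 HEK293 cells, converted to an unbound value using the measured free fraction in plasma.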
Molecule `C[C@]1(c2ccc(OC(F)(F)F)cc2)C[C@](O)(c2ccccn2)CO1` (single isomer, unassigned) has a Kb of 12000 nM.

Test system: not listed separately
Experiment: Volume of distribution at steady state in rat at 1 mg/kg, iv or 1 mg/kg, po
Type: ADME, organism-based
Settings: in vivo, read-out: Vdss
How it was run: as §1
Molecule `C[C@]1(c2ccc(OC(F)(F)F)cc2)C[C@](O)(c2ccccn2)CO1` (single isomer, unassigned) has a Vd of 3.2 L/kg.

Test system: not listed separately
Experiment: Total plasma clearance in rat at 1 mg/kg, iv
Type: ADME, organism-based
Settings: not given
How it was run: as §1
Work on `C[C@]1(c2ccc(OC(F)(F)F)cc2)C[C@](O)(c2ccccn2)CO1` (single isomer, unassigned) yielded a clearance of 10 mL/min/kg.

Test system: Liver microsome
Experiment: Drug metabolism in rat liver microsomes assessed as aromatic ring oxidation after 1 hr by HPLC analysis
Type: ADME
Settings: not given
How it was run: as §4
For `O[C@H](c1ccccn1)C1(c2ccc(Cl)c(Cl)c2)CCC1`, the Drug metabolism was “metabolite_detected”.

Target: T3, Nuclear receptor subfamily 1 group I member 2 (Homo sapiens, UniProt O75469)
T3 sequence (O75469 whole entry): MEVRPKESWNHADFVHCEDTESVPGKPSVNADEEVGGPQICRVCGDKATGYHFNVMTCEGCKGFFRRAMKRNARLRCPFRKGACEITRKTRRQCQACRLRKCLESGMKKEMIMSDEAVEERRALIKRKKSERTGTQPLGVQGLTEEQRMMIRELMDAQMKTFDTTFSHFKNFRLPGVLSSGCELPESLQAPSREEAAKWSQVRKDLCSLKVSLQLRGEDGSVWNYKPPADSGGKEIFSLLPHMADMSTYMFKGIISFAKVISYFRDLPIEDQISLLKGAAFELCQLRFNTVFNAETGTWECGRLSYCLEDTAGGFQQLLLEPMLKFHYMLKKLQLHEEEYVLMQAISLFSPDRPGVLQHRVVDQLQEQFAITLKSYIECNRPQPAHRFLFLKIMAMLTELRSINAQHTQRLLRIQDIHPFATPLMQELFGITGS
Experiment: Activation of human PXR
Type: ADME
Settings: not given
`O[C@H](c1ccccn1)C1(c2ccc(OC(F)(F)F)cc2)CC(F)(F)C1` gave an EC50 of 5700 nM.

Same assay, conditions: human
For `C[C@]1(O)C[C@@](c2ccc(OC(F)(F)F)cc2)([C@H](O)c2ccccn2)C1`, the Activity was “Not Active”. In the case of `O[C@H](c1ccccn1)[C@]1(c2ccc(C(F)(F)F)cc2)C[C@H](O)C1`, the Activity is reported as “Not Active”. With `C[C@]1(O)C[C@@](c2cc(C(F)(F)F)ccn2)([C@H](O)c2ccccn2)C1` the Activity was “Not Active”.

Species on record: Rattus norvegicus
Experiment: Cardiotoxicity in rat assessed as increase in mean arterial pressure
Type: toxicity, organism-based, Artery
Settings: in vivo
Work on `O[C@H](c1ccccn1)C1(c2ccc(OC(F)(F)F)cc2)CC(F)(F)C1` yielded an Activity of 16%. For `C[C@]1(O)C[C@@](c2ccc(OC(F)(F)F)cc2)([C@H](O)c2ccccn2)C1`, the Activity was “Non-toxic”. In the case of `O[C@H](c1ccccn1)[C@]1(c2ccc(C(F)(F)F)cc2)C[C@H](O)C1`, the Activity is reported as “Non-toxic”. For `C[C@]1(O)C[C@@](c2cc(C(F)(F)F)ccn2)([C@H](O)c2ccccn2)C1`, the Activity was “Non-toxic”.

Test system: Liver microsome
Experiment: Unbound intrinsic clearance in human liver microsomes after 5 hrs by LC-MS/MS analysis
Type: ADME
Settings: not given
How it was run: (§5)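 Microsomal stability run in an automated high-throughput plate format. Intrinsic clearance corrected for nonspecific microsomal binding using measured unbound fraction (fu,mic), reported as unbound Clint in L/h/kg.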
`O[C@H](c1ccccn1)C1(c2ccc(OC(F)(F)F)cc2)CC(F)(F)C1` gave a CL free of 183 mL/min/kg. `C[C@]1(O)C[C@@](c2ccc(OC(F)(F)F)cc2)([C@H](O)c2ccccn2)C1` gave a CL free of 67 mL/min/kg. `C[C@]1(c2ccc(OC(F)(F)F)cc2)C[C@](O)(c2ccccn2)CO1` (single isomer, unassigned) showed a CL free of 120 mL/min/kg. Molecule `O[C@H](c1ccccn1)[C@]1(c2ccc(C(F)(F)F)cc2)C[C@H](O)C1` has a CL free of 50 mL/min/kg. Work on `O[C@H](c1ccccn1)C1(c2ccc(Cl)c(Cl)c2)CCC1` yielded a CL free of 683 mL/min/kg. Molecule `C[C@]1(O)C[C@@](c2cc(C(F)(F)F)ccn2)([C@H](O)c2ccccn2)C1` has a CL free of 33 mL/min/kg.

Species on record: Rattus norvegicus
Experiment: Cardiotoxicity in rat assessed as increase in cardiac contractility at plasma concentration of 4.7 ug/ml
Type: toxicity, organism-based
Settings: not given
For `O[C@H](c1ccccn1)C1(c2ccc(OC(F)(F)F)cc2)CC(F)(F)C1`, the Activity was 29%. With `C[C@]1(O)C[C@@](c2ccc(OC(F)(F)F)cc2)([C@H](O)c2ccccn2)C1` the Activity was “Non-toxic”. In the case of `O[C@H](c1ccccn1)[C@]1(c2ccc(C(F)(F)F)cc2)C[C@H](O)C1`, the Activity is reported as “Non-toxic”. With `C[C@]1(O)C[C@@](c2cc(C(F)(F)F)ccn2)([C@H](O)c2ccccn2)C1` the Activity was “Non-toxic”.

Test system: Liver microsome
Experiment: Drug metabolism in rat liver microsomes assessed as alcohol group oxidation after 1 hr by HPLC analysis
Type: ADME
Settings: not given
How it was run: as §4
In the case of `O[C@H](c1ccccn1)C1(c2ccc(Cl)c(Cl)c2)CCC1`, the Drug metabolism is reported as “metabolite_detected”.

Test system: not listed separately
Experiment: […] plasma clearance in rat at 1 mg/kg, iv
Type: ADME, organism-based
Settings: read-out: CL free (converted)
How it was run: as §1
For `C[C@]1(c2ccc(OC(F)(F)F)cc2)C[C@](O)(c2ccccn2)CO1` (single isomer, unassigned), the clearance was 293 mL/min/kg.

Test system: not listed separately
Experiment: Cmax in rat at 1 mg/kg, iv or 1 mg/kg, po
Type: ADME, organism-based
Settings: in vivo
How it was run: as §1
Work on `C[C@]1(c2ccc(OC(F)(F)F)cc2)C[C@](O)(c2ccccn2)CO1` (single isomer, unassigned) yielded a Cmax of 130 ng/mL.

Test system: Liver microsome
Experiment: Unbound intrinsic clearance in rat liver microsomes after 5 hrs by LC-MS/MS analysis
Type: ADME
Settings: not given
How it was run: as §5
For `O[C@H](c1ccccn1)C1(c2ccc(OC(F)(F)F)cc2)CC(F)(F)C1`, the CL free was 200 mL/min/kg. Work on `C[C@]1(O)C[C@@](c2ccc(OC(F)(F)F)cc2)([C@H](O)c2ccccn2)C1` yielded a CL free of 130 mL/min/kg. For `C[C@]1(c2ccc(OC(F)(F)F)cc2)C[C@](O)(c2ccccn2)CO1` (single isomer, unassigned), the CL free was 167 mL/min/kg. For `O[C@H](c1ccccn1)[C@]1(c2ccc(C(F)(F)F)cc2)C[C@H](O)C1`, the CL free was 50 mL/min/kg. With `O[C@H](c1ccccn1)C1(c2ccc(Cl)c(Cl)c2)CCC1` the CL free was 2520 mL/min/kg. For `C[C@]1(O)C[C@@](c2cc(C(F)(F)F)ccn2)([C@H](O)c2ccccn2)C1`, the CL free was 120 mL/min/kg.

Test system: not listed separately
Experiment: Fraction unbound in human plasma
Type: ADME, cell-free
Settings: not given
`C[C@]1(c2ccc(OC(F)(F)F)cc2)C[C@](O)(c2ccccn2)CO1` (single isomer, unassigned) gave a fraction unbound of 0.06. With `O[C@H](c1ccccn1)C1(c2ccc(Cl)c(Cl)c2)CCC1` the fraction unbound was 0.007.
